Experimental findings from ChEMBL document CHEMBL1148735, “4-Substituted trinems as broad spectrum beta-lactamase inhibitors: structure-based design, synthesis, and biological activity” (J Med Chem, 2007) are described below.

One test deals with Beta-lactamase TEM (Escherichia coli, UniProt P62593). Put plainly: Inhibition of Escherichia coli TEM1. The essentials: (§1)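 Recombinant β-lactamase, expressed in the pET system without its signal peptide and carrying an N-terminal His6 tag, purified on Ni-NTA. Inhibitor made as a 50 mM DMSO stock, then diluted in 50 mM phosphate pH 7 with 10% DMSO final. Enzyme and inhibitor preincubated 10 min at 37 °C. Started with prewarmed nitrocefin; A490 read every 30 s for 10 min at 37 °C.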
Sequence of Beta-lactamase TEM (P62593 whole entry): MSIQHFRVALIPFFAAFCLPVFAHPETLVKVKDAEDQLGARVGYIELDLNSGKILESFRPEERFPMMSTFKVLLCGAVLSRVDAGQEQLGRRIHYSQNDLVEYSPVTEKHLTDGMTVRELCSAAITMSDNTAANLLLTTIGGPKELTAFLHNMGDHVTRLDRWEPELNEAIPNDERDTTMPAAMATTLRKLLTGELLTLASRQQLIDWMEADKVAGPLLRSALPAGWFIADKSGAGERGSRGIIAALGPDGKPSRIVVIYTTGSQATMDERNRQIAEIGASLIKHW

In the next test the target is Beta-lactamase (Enterobacter cloacae, UniProt P05364). Put plainly: Inhibition of Enterobacter cloacae AmpC.
Sequence of Beta-lactamase (P05364 whole entry): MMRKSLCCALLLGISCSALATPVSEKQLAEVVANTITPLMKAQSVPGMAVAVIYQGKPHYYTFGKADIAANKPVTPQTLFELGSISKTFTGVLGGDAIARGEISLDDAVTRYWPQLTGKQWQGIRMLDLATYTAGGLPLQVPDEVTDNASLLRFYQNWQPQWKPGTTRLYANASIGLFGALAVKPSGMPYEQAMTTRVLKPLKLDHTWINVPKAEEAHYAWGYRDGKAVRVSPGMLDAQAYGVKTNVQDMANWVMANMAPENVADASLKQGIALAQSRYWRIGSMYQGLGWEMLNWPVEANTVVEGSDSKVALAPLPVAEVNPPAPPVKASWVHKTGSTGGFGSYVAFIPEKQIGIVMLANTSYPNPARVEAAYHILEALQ
The target in another test is T1, Beta-lactamase SHV-1 (Escherichia coli, UniProt P0AD63).
T1 sequence (P0AD63 whole entry): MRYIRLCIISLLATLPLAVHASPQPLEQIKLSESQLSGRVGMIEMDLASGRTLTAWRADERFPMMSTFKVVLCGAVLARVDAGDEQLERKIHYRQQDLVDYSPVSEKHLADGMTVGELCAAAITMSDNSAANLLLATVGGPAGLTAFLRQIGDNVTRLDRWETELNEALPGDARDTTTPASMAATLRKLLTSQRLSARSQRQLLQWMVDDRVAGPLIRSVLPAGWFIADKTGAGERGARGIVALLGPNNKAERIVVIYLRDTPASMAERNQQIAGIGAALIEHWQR
Put plainly: Inhibition of Escherichia coli SHV1. Summed up: as §1

Broadly, the IC50 is the concentration that gives 50% inhibition. Take `C/C=C1/C(=O)N2C(C(=O)O)=C3[C@@H](OCCCC)CCC[C@@H]3[C@H]12`: the figures for the IC50 against Beta-lactamase TEM, against Beta-lactamase and at Beta-lactamase SHV-1 were 32 nM, 720 nM and 206 nM, respectively.
With `C/C=C1/C(=O)N2C(C(=O)O)=C3[C@@H](OC(C)C)CCC[C@@H]3[C@H]12`, the IC50 against Beta-lactamase TEM is 39 nM; against Beta-lactamase it was 341 nM; against Beta-lactamase SHV-1, 340 nM.
The matching figures for `C/C=C1/C(=O)N2C(C(=O)O)=C3[C@@H](OCCC#N)CCC[C@@H]3[C@H]12`: 18 nM, 209 nM and 152 nM.
The matching figures for `C/C=C1/C(=O)N2C(C(=O)O)=C3[C@@H](CCC[C@H]3OCC)[C@H]12`: 22 nM, 295 nM and 284 nM.
Take `C/C=C1/C(=O)N2C(C(=O)O)=C3[C@@H](OCCF)CCC[C@@H]3[C@H]12`: the IC50 was 21 nM against Beta-lactamase TEM, 1020 nM at Beta-lactamase and 148 nM against Beta-lactamase SHV-1.
The like results for `C/C=C1/C(=O)N2C(C(=O)O)=C3[C@@H](OCC)CCC[C@@H]3[C@H]12` were, in that order, 57 nM, 229 nM and 385 nM.
Consider `C/C=C1/C(=O)N2C(C(=O)O)=C3[C@@H](CCC[C@H]3OCCCC)[C@H]12`, for which the figures for the IC50 at Beta-lactamase TEM, against Beta-lactamase and on Beta-lactamase SHV-1 were 12 nM, 430 nM and 219 nM, respectively.
